{"source": "ChEMBL document CHEMBL1152965", "about": "“Synthesis and in vitro antiplasmodial evaluation of 4-anilino-2-trichloromethylquinazolines” (Bioorg Med Chem, 2009)", "key": {"K562": {"system": "K562", "assay": "Cytotoxicity against human K562 cells after 72 hrs by flow cytometry", "type": "cell-based", "conditions": "K562, 72 h; call rule not given here", "procedure,_shortened": "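Chemosensitive K562 subline, late log phase, in phenol-red-free RPMI with 10% serum. Compound range added in duplicate (DMSO <0.5%). After 72 h at 37 °C, 6% CO₂, cells stained with propidium iodide and live cells in a 100 µL sample counted by flow cytometry. IC50 from non-linear regression of dose-response curves, mean of three independent experiments.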"}, "Plasmodium falciparum": {"system": "Plasmodium falciparum", "assay": "Antimalarial activity as reduced parasitaemia after 48 hrs against chloroquine, pyrimethamine and proguanil-resistant Plasmodium falciparum W2 infected in type A+ human erythrocytes by flow cytometry", "type": "functional, organism-based", "conditions": "W2, 48 h"}, "[1]": {"system": "Salmonella enterica subsp. enterica", "assay": "Mutagenic activity in Salmonella Typhimurium TA102 assessed as number of spontaneous and drug-induced revertants after 48 hrs in presence of 4% S9 mixture by Ames test", "type": "toxicity, organism-based", "conditions": "salmonella enterica subsp. enterica serovar typhimurium", "procedure,_shortened": "(§1)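 Liquid-incubation Ames variant. Tester strains grown overnight in nutrient broth. 5×10^-3 M DMSO solution of compound added to 0.1 mL culture, with or without 4% S9 mix, 1 h at 37 °C with shaking. Top agar added and mixture plated on Vogel-Bonner agar. After 48 h at 37 °C in the dark, revertants per plate counted with a laser colony counter.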"}, "Toxoplasma gondii": {"system": "Toxoplasma gondii", "assay": "Antitoxoplasmic activity against Toxoplasma gondii tachyzoites infected in HFF assessed as beta-galactosidase activity after 96 hrs by colorimetric microtiter assay", "type": "functional, organism-based", "procedure,_shortened": "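Tachyzoites of the PRU-β-Gal strain. 10⁴ HFF cells per well grown to confluence in phenol-red-free RPMI with 10% FCS. Monolayers infected with 2.10³ parasites per well for 3 h, then compounds in DMSO (final <0.5%) added in triplicate. Incubated 96 h at 37 °C, 6% CO₂. CPRG added at 500 µM final for a further 24 h. Read at 570/630 nm, blanked on uninfected wells. IC50 from three independent experiments.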"}, "[2]": {"assay": "Selectivity index, ratio IC50 for human HepG2 cells to IC50 for chloroquine, pyrimethamine and proguanil-resistant Plasmodium falciparum W2", "type": "functional", "procedure,_shortened": "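SI = HepG2 IC50 / W2 IC50. MTT 2 h, formazan dissolved in DMSO, absorbance 570 nm (ref 630 nm). Viability as % of untreated control, IC50 from dose-response curve.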"}, "[3]": {"assay": "Selectivity index, ratio of IC50 for human K562 cells to IC50 for chloroquine, pyrimethamine and proguanil-resistant Plasmodium falciparum W2", "type": "toxicity, cell-based", "conditions": "K562 cells (cytotoxicity) versus Plasmodium falciparum W2, read-out: Ratio IC50", "procedure,_shortened": "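SI = K562 IC50 / W2 IC50. Live cells counted by flow cytometry after propidium iodide stain. IC50 by non-linear regression, mean of three independent experiments.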"}, "[4]": {"system": "Salmonella enterica subsp. enterica", "assay": "Mutagenic activity in Salmonella Typhimurium TA102 assessed as number of spontaneous and drug-induced revertants after 48 hrs in absence of 4% S9 mixture by Ames test", "type": "toxicity, organism-based", "conditions": "salmonella enterica subsp. enterica serovar typhimurium", "procedure,_shortened": "as §1"}, "[5]": {"system": "Salmonella enterica subsp. enterica", "assay": "Mutagenic activity in Salmonella Typhimurium TA97a assessed as number of spontaneous and drug-induced revertants after 48 hrs in presence of 4% S9 mixture by Ames test", "type": "toxicity, organism-based", "conditions": "salmonella enterica subsp. enterica serovar typhimurium", "procedure,_shortened": "as §1"}, "[6]": {"system": "Salmonella enterica subsp. enterica", "assay": "Mutagenic activity in Salmonella Typhimurium TA97a assessed as number of spontaneous and drug-induced revertants after 48 hrs in absence of 4% S9 mixture by Ames test", "type": "toxicity, organism-based", "conditions": "salmonella enterica subsp. enterica serovar typhimurium", "procedure,_shortened": "as §1"}, "Leishmania donovani": {"system": "Leishmania donovani", "assay": "Antileishmanial activity against Leishmania donovani HOM/IN/01/2001 promastigotes after 72 hrs by flow cytometry", "type": "functional, organism-based", "conditions": "HOM/IN/01/2001, 72 h", "procedure,_shortened": "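GFP-transfected promastigotes, log phase, in M199 with 10% FCS and 500 µg/mL G418, seeded at 10⁵ parasites/mL. Compounds in DMSO (final <0.5% v/v) added in duplicate over a concentration range. Incubated 72 h at 27 °C.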"}, "[7]": {"system": "Salmonella enterica subsp. enterica", "assay": "Mutagenic activity in Salmonella Typhimurium TA100 assessed as number of spontaneous and drug-induced revertants after 48 hrs in presence of 4% S9 mixture by Ames test", "type": "toxicity, organism-based", "conditions": "salmonella enterica subsp. enterica serovar typhimurium", "procedure,_shortened": "as §1"}, "[8]": {"system": "Salmonella enterica subsp. enterica", "assay": "Mutagenic activity in Salmonella Typhimurium TA98 assessed as number of spontaneous and drug-induced revertants after 48 hrs in presence of 4% S9 mixture by Ames test", "type": "toxicity, organism-based", "conditions": "salmonella enterica subsp. enterica serovar typhimurium", "procedure,_shortened": "as §1"}, "HepG2": {"system": "HepG2", "assay": "Cytotoxicity against human HepG2 cells after 72 hrs by MTT assay", "type": "cell-based", "conditions": "HepG2, 72 h", "procedure,_shortened": "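HepG2 cells plated in RPMI with 10% FBS and grown 24 h, then exposed to a range of compound concentrations for 72 h at 37 °C, 6% CO₂. MTT (5 mg/mL stock) added for 2 h, formazan dissolved in DMSO and read at 570 nm against 630 nm. Viability expressed as percent of untreated control. CC50 taken from the dose-response curve.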"}, "[9]": {"system": "Salmonella enterica subsp. enterica", "assay": "Mutagenic activity in Salmonella Typhimurium TA98 assessed as number of spontaneous and drug-induced revertants after 48 hrs in absence of 4% S9 mixture by Ames test", "type": "toxicity, organism-based", "conditions": "salmonella enterica subsp. enterica serovar typhimurium", "procedure,_shortened": "as §1"}}}
{"smiles": "Clc1cccc(Nc2nc(C(Cl)(Cl)Cl)nc3ccccc23)c1", "values": [{"measurement": "IC50", "setting": "K562", "value": "> 50", "unit": "µM"}, {"measurement": "IC50", "setting": "Plasmodium falciparum", "value": 1700, "unit": "nM"}, {"measurement": "Activity", "setting": "[1]", "value": "Not Active"}, {"measurement": "IC50", "setting": "Toxoplasma gondii", "value": "> 50", "unit": "µM"}, {"measurement": "Ratio IC50", "setting": "[2]", "value": ">58.8"}, {"measurement": "selectivity ratio", "setting": "[3]", "value": "> 29.4"}, {"measurement": "Activity", "setting": "[4]", "value": "Not Active"}, {"measurement": "Activity", "setting": "[5]", "value": "Not Active"}, {"measurement": "Activity", "setting": "[6]", "value": "Not Active"}, {"measurement": "IC50", "setting": "Leishmania donovani", "value": "> 50", "unit": "µM"}, {"measurement": "Activity", "setting": "[7]", "value": "Not Active"}, {"measurement": "Activity", "setting": "[8]", "value": "Not Active"}, {"measurement": "IC50", "setting": "HepG2", "value": "> 100", "unit": "µM"}, {"measurement": "Activity", "setting": "[9]", "value": "Not Active"}]}
{"smiles": "ClC(Cl)(Cl)c1nc(Nc2cccc(Br)c2)c2ccccc2n1", "values": [{"measurement": "IC50", "setting": "K562", "value": "> 50", "unit": "µM"}, {"measurement": "IC50", "setting": "Plasmodium falciparum", "value": 2200, "unit": "nM"}, {"measurement": "Activity", "setting": "[1]", "value": "Not Active"}, {"measurement": "IC50", "setting": "Toxoplasma gondii", "value": "> 50", "unit": "µM"}, {"measurement": "Ratio IC50", "setting": "[2]", "value": ">45.5"}, {"measurement": "selectivity ratio", "setting": "[3]", "value": "> 22.7"}, {"measurement": "Activity", "setting": "[4]", "value": "Not Active"}, {"measurement": "Activity", "setting": "[5]", "value": "Not Active"}, {"measurement": "Activity", "setting": "[6]", "value": "Not Active"}, {"measurement": "IC50", "setting": "Leishmania donovani", "value": "> 50", "unit": "µM"}, {"measurement": "Activity", "setting": "[7]", "value": "Not Active"}, {"measurement": "Activity", "setting": "[8]", "value": "Not Active"}, {"measurement": "IC50", "setting": "HepG2", "value": "> 100", "unit": "µM"}, {"measurement": "Activity", "setting": "[9]", "value": "Not Active"}]}
